# From the M2OR odorant receptor database
# Assays:
# Conditions in all cases: stereoisomer not certain
# OR1G1 (Homo sapiens) = target: T1, OR1G1 (Homo sapiens) (UniProt P47890)
# T1 sequence (whole entry): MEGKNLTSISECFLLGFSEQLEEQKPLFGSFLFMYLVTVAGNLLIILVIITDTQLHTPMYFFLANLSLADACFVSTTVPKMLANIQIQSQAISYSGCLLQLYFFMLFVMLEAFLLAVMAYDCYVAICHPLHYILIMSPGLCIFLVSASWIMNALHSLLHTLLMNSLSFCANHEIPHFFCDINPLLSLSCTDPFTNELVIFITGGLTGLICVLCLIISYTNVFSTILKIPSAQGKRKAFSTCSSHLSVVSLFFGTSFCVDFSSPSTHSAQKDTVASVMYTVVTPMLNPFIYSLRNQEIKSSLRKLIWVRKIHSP
# Procedure, shortened: (§1)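 Transient luciferase assays in mammalian cell lines were common, though methods varied by source. The values come from published papers and their supplementary material, with extra details from the original authors when needed. Responsive refers to a measured signal the original authors judged statistically different from baseline, and non-responsive (inactive) to the remainder.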
# OR1F12P (Homo sapiens) = target: T2, OR1F12P (Homo sapiens) (UniProt Q8NHA8)
# T2 sequence (whole entry): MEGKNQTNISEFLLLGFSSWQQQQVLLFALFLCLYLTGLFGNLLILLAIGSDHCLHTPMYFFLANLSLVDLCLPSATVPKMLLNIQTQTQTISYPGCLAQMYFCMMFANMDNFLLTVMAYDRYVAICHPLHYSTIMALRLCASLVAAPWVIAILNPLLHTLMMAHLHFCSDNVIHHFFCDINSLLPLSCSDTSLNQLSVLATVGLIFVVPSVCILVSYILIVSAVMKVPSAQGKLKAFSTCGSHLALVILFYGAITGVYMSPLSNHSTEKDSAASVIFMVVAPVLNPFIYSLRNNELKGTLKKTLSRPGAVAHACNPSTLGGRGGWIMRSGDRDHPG
# Procedure, shortened: as §1
# OR1I1 (Homo sapiens) = target: T3, OR1I1 (Homo sapiens) (UniProt O60431)
# T3 sequence (whole entry): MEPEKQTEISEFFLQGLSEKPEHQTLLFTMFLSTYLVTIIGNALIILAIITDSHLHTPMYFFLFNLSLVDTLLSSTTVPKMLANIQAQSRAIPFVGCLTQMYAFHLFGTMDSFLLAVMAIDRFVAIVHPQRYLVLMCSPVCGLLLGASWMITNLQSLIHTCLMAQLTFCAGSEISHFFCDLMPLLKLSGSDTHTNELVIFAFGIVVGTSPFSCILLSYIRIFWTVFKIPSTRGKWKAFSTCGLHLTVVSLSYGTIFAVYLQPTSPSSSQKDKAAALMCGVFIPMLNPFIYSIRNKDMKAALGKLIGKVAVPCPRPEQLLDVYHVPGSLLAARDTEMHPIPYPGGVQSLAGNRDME
# Procedure, shortened: as §1
# OR1J1 (Homo sapiens) = target: T4, OR1J1 (Homo sapiens) (UniProt Q8NGS3)
# T4 sequence (whole entry): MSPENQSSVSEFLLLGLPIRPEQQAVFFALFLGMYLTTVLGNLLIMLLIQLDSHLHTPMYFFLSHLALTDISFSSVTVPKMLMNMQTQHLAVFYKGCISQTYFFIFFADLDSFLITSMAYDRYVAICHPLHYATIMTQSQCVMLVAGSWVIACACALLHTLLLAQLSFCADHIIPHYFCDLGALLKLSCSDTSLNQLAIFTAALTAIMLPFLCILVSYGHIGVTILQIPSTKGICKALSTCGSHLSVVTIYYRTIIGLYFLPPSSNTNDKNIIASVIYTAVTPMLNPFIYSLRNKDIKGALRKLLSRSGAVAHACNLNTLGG
# Procedure, shortened: as §1
# OR1K1 (Homo sapiens) = target: T5, OR1K1 (Homo sapiens) (UniProt Q8NGR3)
# T5 sequence (whole entry): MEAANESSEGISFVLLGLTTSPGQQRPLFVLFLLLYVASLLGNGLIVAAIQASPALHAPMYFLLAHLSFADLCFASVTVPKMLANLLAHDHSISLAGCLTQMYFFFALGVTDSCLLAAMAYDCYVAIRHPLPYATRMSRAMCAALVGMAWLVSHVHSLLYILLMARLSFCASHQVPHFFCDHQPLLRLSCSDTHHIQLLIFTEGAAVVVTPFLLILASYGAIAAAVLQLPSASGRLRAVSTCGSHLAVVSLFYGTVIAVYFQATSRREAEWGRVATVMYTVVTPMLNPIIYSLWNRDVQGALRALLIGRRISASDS
# Procedure, shortened: as §1
# OR1L1 (Homo sapiens) = target: T6, OR1L1 (Homo sapiens) (UniProt Q8NH94)
# T6 sequence (whole entry): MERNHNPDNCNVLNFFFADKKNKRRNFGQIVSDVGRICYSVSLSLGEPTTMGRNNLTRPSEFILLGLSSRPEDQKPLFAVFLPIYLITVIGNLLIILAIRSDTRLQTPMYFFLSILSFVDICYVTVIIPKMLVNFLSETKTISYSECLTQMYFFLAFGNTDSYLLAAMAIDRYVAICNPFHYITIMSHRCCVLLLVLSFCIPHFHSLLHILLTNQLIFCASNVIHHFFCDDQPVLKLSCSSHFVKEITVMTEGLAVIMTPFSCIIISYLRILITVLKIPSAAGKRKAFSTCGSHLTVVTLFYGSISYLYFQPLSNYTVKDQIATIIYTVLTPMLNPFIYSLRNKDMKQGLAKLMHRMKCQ
# Procedure, shortened: as §1
# OR1J2 (Homo sapiens) = target: T7, OR1J2 (Homo sapiens) (UniProt Q8NGS2)
# T7 sequence (whole entry): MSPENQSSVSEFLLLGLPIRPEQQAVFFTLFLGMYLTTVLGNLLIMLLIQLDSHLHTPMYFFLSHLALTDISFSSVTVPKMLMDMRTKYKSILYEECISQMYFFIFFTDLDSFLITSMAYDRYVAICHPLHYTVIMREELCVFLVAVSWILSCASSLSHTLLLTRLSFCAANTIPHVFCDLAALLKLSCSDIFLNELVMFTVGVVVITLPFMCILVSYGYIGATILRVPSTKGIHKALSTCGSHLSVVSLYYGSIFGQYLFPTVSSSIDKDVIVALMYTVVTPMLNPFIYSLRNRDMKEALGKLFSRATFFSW
# Procedure, shortened: as §1
# OR1J4 (Homo sapiens) = target: T8, OR1J4 (Homo sapiens) (UniProt Q8NGS1)
# T8 sequence (whole entry): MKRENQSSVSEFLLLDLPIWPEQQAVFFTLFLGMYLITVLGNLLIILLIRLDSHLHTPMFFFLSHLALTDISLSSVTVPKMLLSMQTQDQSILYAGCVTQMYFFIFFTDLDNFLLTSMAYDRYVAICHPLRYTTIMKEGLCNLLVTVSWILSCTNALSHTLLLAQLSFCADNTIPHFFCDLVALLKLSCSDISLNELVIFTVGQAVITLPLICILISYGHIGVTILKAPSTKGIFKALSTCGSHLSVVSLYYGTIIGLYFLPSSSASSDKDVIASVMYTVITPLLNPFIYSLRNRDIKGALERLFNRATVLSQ
# Procedure, shortened: as §1
# OR1F1 = system: T9, OR1F1
# T9 sequence (whole entry): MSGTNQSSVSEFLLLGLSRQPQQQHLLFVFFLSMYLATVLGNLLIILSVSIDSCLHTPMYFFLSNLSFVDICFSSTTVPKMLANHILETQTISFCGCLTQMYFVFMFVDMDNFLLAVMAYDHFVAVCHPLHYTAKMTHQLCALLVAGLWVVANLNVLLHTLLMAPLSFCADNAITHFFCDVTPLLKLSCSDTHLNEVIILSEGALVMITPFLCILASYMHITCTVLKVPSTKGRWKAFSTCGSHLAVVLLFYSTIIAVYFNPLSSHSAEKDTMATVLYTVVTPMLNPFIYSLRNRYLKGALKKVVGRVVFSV
# Procedure, shortened: as §1
# OR1L1 = system: T10, OR1L1
# T10 sequence (whole entry): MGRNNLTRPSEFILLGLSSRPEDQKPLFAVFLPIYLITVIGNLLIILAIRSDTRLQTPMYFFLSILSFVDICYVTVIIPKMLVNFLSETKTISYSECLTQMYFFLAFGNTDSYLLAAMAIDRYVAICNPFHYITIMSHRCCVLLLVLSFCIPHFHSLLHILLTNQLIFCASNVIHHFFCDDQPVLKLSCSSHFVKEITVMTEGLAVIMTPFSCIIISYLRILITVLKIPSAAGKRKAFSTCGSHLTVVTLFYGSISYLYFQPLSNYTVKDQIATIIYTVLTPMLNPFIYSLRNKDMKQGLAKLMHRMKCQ
# Procedure, shortened: as §1
# 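Also: active if original authors judged signal statistically different from baseline.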
smiles,measurement,setting,value
CCCCCCCC(C)O (stereo not drawn),odorant receptor agonist call,OR1G1 (Homo sapiens),active
CC(=O)c1c(C)c([N+](=O)[O-])c(C(C)(C)C)c([N+](=O)[O-])c1C,odorant receptor agonist call,OR1F12P (Homo sapiens),inactive
same,odorant receptor agonist call,OR1G1 (Homo sapiens),inactive
same,odorant receptor agonist call,OR1I1 (Homo sapiens),inactive
same,odorant receptor agonist call,OR1J1 (Homo sapiens),inactive
same,odorant receptor agonist call,OR1K1 (Homo sapiens),inactive
same,odorant receptor agonist call,OR1L1 (Homo sapiens),inactive
COC1CC2CC1C1CC(C=O)CC21 (stereo not drawn),odorant receptor agonist call,OR1G1 (Homo sapiens),inactive
C=CC(C)(CCC=C(C)C)OC(C)=O (stereo not drawn),odorant receptor agonist call,OR1G1 (Homo sapiens),inactive
CCCCC(S)C(C)CO (stereo not drawn),odorant receptor agonist call,OR1F12P (Homo sapiens),inactive
same,odorant receptor agonist call,OR1G1 (Homo sapiens),inactive
same,odorant receptor agonist call,OR1I1 (Homo sapiens),inactive
same,odorant receptor agonist call,OR1J1 (Homo sapiens),inactive
same,odorant receptor agonist call,OR1J2 (Homo sapiens),inactive
same,odorant receptor agonist call,OR1J4 (Homo sapiens),active
same,odorant receptor agonist call,OR1K1 (Homo sapiens),inactive
same,odorant receptor agonist call,OR1L1 (Homo sapiens),inactive
CCCC(S)CCOC(C)=O (stereo not drawn),odorant receptor agonist call,OR1F12P (Homo sapiens),inactive
same,odorant receptor agonist call,OR1F1,inactive
same,odorant receptor agonist call,OR1G1 (Homo sapiens),inactive
same,odorant receptor agonist call,OR1I1 (Homo sapiens),inactive
same,odorant receptor agonist call,OR1J1 (Homo sapiens),inactive
same,odorant receptor agonist call,OR1J2 (Homo sapiens),inactive
same,odorant receptor agonist call,OR1J4 (Homo sapiens),inactive
same,odorant receptor agonist call,OR1K1 (Homo sapiens),inactive
same,odorant receptor agonist call,OR1L1,inactive
CCCCCCCCC(=O)OC,odorant receptor agonist call,OR1G1 (Homo sapiens),active
CC1=C(O)C(=O)OC1C (stereo not drawn),odorant receptor agonist call,OR1F12P (Homo sapiens),inactive
same,odorant receptor agonist call,OR1F1,inactive
same,odorant receptor agonist call,OR1G1 (Homo sapiens),inactive
same,odorant receptor agonist call,OR1I1 (Homo sapiens),inactive
same,odorant receptor agonist call,OR1J1 (Homo sapiens),inactive
same,odorant receptor agonist call,OR1J2 (Homo sapiens),inactive
same,odorant receptor agonist call,OR1J4 (Homo sapiens),inactive
same,odorant receptor agonist call,OR1K1 (Homo sapiens),inactive
same,odorant receptor agonist call,OR1L1,inactive
CCCCCCC=CCCC=O,odorant receptor agonist call,OR1F12P (Homo sapiens),inactive
same,odorant receptor agonist call,OR1F1,inactive
same,odorant receptor agonist call,OR1G1 (Homo sapiens),inactive
same,odorant receptor agonist call,OR1I1 (Homo sapiens),inactive
same,odorant receptor agonist call,OR1J1 (Homo sapiens),inactive
same,odorant receptor agonist call,OR1J2 (Homo sapiens),inactive
same,odorant receptor agonist call,OR1J4 (Homo sapiens),inactive
same,odorant receptor agonist call,OR1K1 (Homo sapiens),inactive
same,odorant receptor agonist call,OR1L1 (Homo sapiens),inactive
CCCCCCCC(=O)[O-].[H+],odorant receptor agonist call,OR1G1 (Homo sapiens),inactive
CCCCCCCO,odorant receptor agonist call,OR1G1 (Homo sapiens),active
CCCCCCC(=O)[O-].[H+],odorant receptor agonist call,OR1G1 (Homo sapiens),inactive
CC1=C(O)C(=O)C(C)O1 (stereo not drawn),odorant receptor agonist call,OR1F12P (Homo sapiens),inactive
same,odorant receptor agonist call,OR1F1,inactive
same,odorant receptor agonist call,OR1G1 (Homo sapiens),inactive
same,odorant receptor agonist call,OR1I1 (Homo sapiens),inactive
same,odorant receptor agonist call,OR1J1 (Homo sapiens),inactive
same,odorant receptor agonist call,OR1J2 (Homo sapiens),inactive
same,odorant receptor agonist call,OR1J4 (Homo sapiens),inactive
same,odorant receptor agonist call,OR1K1 (Homo sapiens),inactive
same,odorant receptor agonist call,OR1L1,inactive
c1ccc2ncccc2c1,odorant receptor agonist call,OR1G1 (Homo sapiens),active
CC(CO)CS (stereo not drawn),odorant receptor agonist call,OR1F12P (Homo sapiens),inactive
same,odorant receptor agonist call,OR1G1 (Homo sapiens),inactive
same,odorant receptor agonist call,OR1I1 (Homo sapiens),inactive
same,odorant receptor agonist call,OR1J1 (Homo sapiens),inactive
same,odorant receptor agonist call,OR1J2 (Homo sapiens),inactive
same,odorant receptor agonist call,OR1J4 (Homo sapiens),inactive
same,odorant receptor agonist call,OR1K1 (Homo sapiens),inactive
same,odorant receptor agonist call,OR1L1 (Homo sapiens),inactive
C=CC(C)(O)CCC=C(C)CCC=C(C)C (stereo not drawn),odorant receptor agonist call,OR1G1 (Homo sapiens),inactive
CC1CCCCCCCCCCCCC(=O)C1 (stereo not drawn),odorant receptor agonist call,OR1F12P (Homo sapiens),inactive
same,odorant receptor agonist call,OR1G1 (Homo sapiens),inactive
same,odorant receptor agonist call,OR1I1 (Homo sapiens),inactive
same,odorant receptor agonist call,OR1J1 (Homo sapiens),inactive
same,odorant receptor agonist call,OR1K1 (Homo sapiens),inactive
same,odorant receptor agonist call,OR1L1 (Homo sapiens),inactive
CCC1OC(=O)C(O)=C1C (stereo not drawn),odorant receptor agonist call,OR1F12P (Homo sapiens),inactive
same,odorant receptor agonist call,OR1F1,inactive
same,odorant receptor agonist call,OR1G1 (Homo sapiens),inactive
same,odorant receptor agonist call,OR1I1 (Homo sapiens),inactive
same,odorant receptor agonist call,OR1J1 (Homo sapiens),inactive
same,odorant receptor agonist call,OR1J2 (Homo sapiens),inactive
same,odorant receptor agonist call,OR1J4 (Homo sapiens),inactive
same,odorant receptor agonist call,OR1K1 (Homo sapiens),inactive
same,odorant receptor agonist call,OR1L1,inactive
c1cscn1,odorant receptor agonist call,OR1G1 (Homo sapiens),active
